The RNAGym collection of RNA variant scans (doi:10.1126/science.aae0568)
Fewer inactive variants are shown than the library holds.

B1: tRNA (parent)
chain: GUUCCGUUGGCGUAAUGGUAACGCGUCUCCCUCCUAAGGAGAAGACUGCGGGUUCGAGUCCCGUACGGAACG

Variants of: B1
Experiment: yeast fitness relative to wild type (ratio to wild type); higher = fitter; tRNA-Arg(CCU), competitive growth, 37 C, YPD
In short: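 Amplicons of the tRNA-Arg(CCU) gene were sequenced, 100-nucleotide paired-end, from the start population and from each end population of a pooled yeast competition. The competition, in six parallel replicates, lasted 24 hours in YPD at 37°C. Fitness relative to wild type was calculated from changes in genotype frequencies. Genotypes had to have ≥ 100 starting reads, and estimates < 0.5 were set to 0.5.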

Row | Variant | yeast fitness
1 | GUUCGGUUGGCGUAAUGGUAACGCGUCUCCUUCCUAAGGAGAAGACUGCGGAUUCGAGUCCCGUACGGAACG [C5G C31U G52A] | 0.612
2 | GUUCGGUUGGCGUAAUGGUAACGCGUCUCCCUCCUAAGGAGAAGAUUGCGGGUUCGCGUCCCGUACGGAACG [C5G C46U A57C] | 0.552
3 | GUUCGGUUGGCGUAAUGGUAACGCGUCUCUCACCUAAGGAGAAGACUGGGGGUUCGAGUCCCGUACGGAACG [C5G C30U U32A C49G] | ≤ 0.5
4 | GUUCGGUUGGCGUAAUGGUAACGCGUCUCCCUCCUAAGGAGAAGACUGAGGGUUCGAGUCCCAUACGGAACG [C5G C49A G63A] | ≤ 0.5
5 | GUUCGGUUGGCGUAAUGGUAACGCGUCUCCCUCGUAAGGAGAAGACUGUAGGUUCGAGUCCCGUACGGAACG [C5G C34G C49U G50A] | ≤ 0.5
6 | GUUCGGUUGGCGUAAUGGUAACGCGUCUCUGUCCUAAGGAGAAGACUGCGGGUUCGAGUCCCGUACGGAACG [C5G C30U C31G] | 0.79
7 | GUUCGGUUGGCGUAAUGGUAACGCGUCUCCCUACUACGGAGAAGACUGCGGGUUCGAGUCUAGUACGGAACG [C5G C33A A37C C61U C62A] | ≤ 0.5
8 | GUUCGGUUGGCGUAAUGGUAACGCGUUUCCCUCCUAAGGAGAAGACUGCGAGUUCGAGUCCCGUACGGAACG [C5G C27U G51A] | ≤ 0.5
9 | GUUCGGUUGGCGUAAUGGUAACGCGUCUCUCUCCUAAGGAGAAGACUGCCGGUUCGAGUCCCGUACGGAACG [C5G C30U G50C] | ≤ 0.5
10 | GUUCGGUUGGCGUAAUGGUAACGCGUGUCCCUCCUAAGGAGAAGACUGCGGGUUGGAGUCCCGUACGGAACG [C5G C27G C55G] | ≤ 0.5
11 | GUUCGGUUGGCGUAAUGGUAACGCGUCUCCCUCCUAAGGAGAAGAUUGCGGGAUCGAGUCCCGUACGGAACG [C5G C46U U53A] | 0.529
12 | GUUCGGUUGGCGUAAUGGUAACGCGUCUGCCACCUAUGGAGAAGACUGCGGGUUCGAGUCCCGUACGGAACG [C5G C29G U32A A37U] | ≤ 0.5
13 | GUUCGGUUGGCGUAAUGGUAACGCGUCUCAAUCCUAAGGAGAAGACUGUGGGUUGGAGUCCCGUACGGAACG [C5G C30A C31A C49U C55G] | 0.544
14 | GUUCGGUUGGCGUAAUGGUAACGCGUCUCGCUCCUAAGGAGAAGACUGCGGGUUCGAGUCGCGUACGGAACG [C5G C30G C61G] | ≤ 0.5
15 | GUUCGGUUGGCGUAAUGGUAACGCGUUUCCCUCCUAAGGACAAGACUGCGGGUUCGCGUCCCGUACGGAACG [C5G C27U G41C A57C] | 0.565
16 | GUUCGGUUGGCGUAAUGGUAACGCGUCUCCUCCCUAAGGAGAAGACUGCGGGUUCGAGUCCCGUACGGAACG [C5G C31U U32C] | 0.659
17 | GUUCGGUUGGCGUAAUGGUAACGCGUCUCGCUCCUAAGGAGAAGACUGCGGGUUCGAGUCCCGUACAGAUCG [C5G C30G G67A A70U] | ≤ 0.5
18 | GUUCGGUUGGCGUAAUGGUAACGCGUCUCCGUCCUAAGGAGAAGACUGCGGGUUCGCGUCCCGUACGGAACG [C5G C31G A57C] | 0.502
19 | GUUCGGUUGGCGUAAUGGUAACGCGUCUCCAUCCUCAGGAGACGACUGCGGGUUGGAGUCCCGUACGGAACG [C5G C31A A36C A43C C55G] | 1.06

Row | Variant | yeast fitness
20 | GUUCGGUUGGCGUAAUGGUAACGCGUCUCACUCCUGAGGAGAAGCCUGCGGGUUCGAGUCCCGUACGGUACG [C5G C30A A36G A45C A69U] | ≤ 0.5
21 | GUUCGGUUGGCGUAAUGGUAACGCGUCUCCCUCCUAAGGAGAAGAGUGGGGGUUCGAGUCCAGUACGGAACG [C5G C46G C49G C62A] | ≤ 0.5
22 | GUUCGGUUGGCGUAAUGGUAACGCGUGUCCCCUCUAAGGAGAAGACUGCGGGUUCAAGUCCCGUACGGUACG [C5G C27G U32C C33U G56A A69U] | ≤ 0.5
23 | GUUCGGUUGGCGUAAUGGUAACGCGUCUCUCUCCUAAGGGGAAGACUGCGGGUUUGAGUCCCGUACGGAACG [C5G C30U A40G C55U] | ≤ 0.5
24 | GUUCGGUUGGCGUAAUGGUAACGCGUCUCCAUCCUAAGGAGAAGACUGCGGGUUCGAGUCCCGUAGGGAACG [C5G C31A C66G] | ≤ 0.5
25 | GUUCGGUUGGCGUAAUGGUAACGCGUUUCCCUCCUAAGGACAAGACUGCGGGUUCGAGUCCCGUACGGAACG [C5G C27U G41C] | ≤ 0.5
26 | GUUCGGUUGGCGUAAUGGUAACGCGUCUACAUCCUAAGGAGAAGACUGCGGGUUCGAGUCCCGUACGGAACG [C5G C29A C31A] | 0.714
27 | GUUCGGUUGGCGUAAUGGUAACGCGUCUCCUUUCUAAGGAGAAGACUGCGGGUUCGUGUCCCGUACGGAACG [C5G C31U C33U A57U] | ≤ 0.5
28 | GUUCGGUUGGCGUAAUGGUAACGCGUCUCUGUCCUAAGGAGAAGAUUGCGGGUUCGAGUCCCGUACGGAACG [C5G C30U C31G C46U] | ≤ 0.5
29 | GUUCGGUUGGCGUAAUGGUAACGCGUCUCCCUCAUAAGCAGAAGACUGCGGAUUCGAAUCCCGUACGGAACG [C5G C34A G39C G52A G58A] | 0.532
30 | GUUCGGUUGGCGUAAUGGUAACGCGUCUCCUUCCUAGGGAGAAGACUGCGGGUUCGAGUCCCGUACGGAACG [C5G C31U A37G] | 0.592
31 | GUUCGGUUGGCGUAAUGGUAACGCGUCUUCCUCCUAAGGGGAAGACUGCGGGUUCGGGUCCCGUACGGAACG [C5G C29U A40G A57G] | ≤ 0.5
32 | GUUCGGUUGGCGUAAUGGUAACGCGUCUAUCUCCAAAGGAGAAGACUGCGGGUUGCAGUCCCGUACGGAACG [C5G C29A C30U U35A C55G G56C] | ≤ 0.5
33 | GUUCGGUUGGCGUAAUGGUAACGCGUUUCCCUCCUAAGGAGAACACUCCGGGUUCGAGUCCCGUACGGAACG [C5G C27U G44C G48C] | ≤ 0.5
34 | GUUCGGUUGGCGUAAUGGUAACGCGUCUCCCUACUAAGGAGAAGACUGCGGGUUCGAGUCCCGAACGGAACG [C5G C33A U64A] | ≤ 0.5
35 | GUUCGGUUGGCGUAAUGGUAACGCGUCUUCGUCCUAAGGAGAACACUGCGGGUUCGAGUCCCGUACGGAACG [C5G C29U C31G G44C] | 0.556
36 | GUUCGGUUGGCGUAAUGGUAACGCGUCUCCAUCCUAAGGAGAAGACUGCGGGUUCGAGUCCCGUACGGAACG [C5G C31A] | 0.79
37 | GUUCGGUUGGCGUAAUGGUAACGCGUCUCCGUCCUAAGGAGAAGACUGCGGGUUCGAGUCCCGUACGGAACG [C5G C31G] | 0.824
38 | GUUCGGUUGGCGUAAUGGUAACGCGUCUCCAUCCUACGGAGAAGACUACGGGUUCGACUCCCGUACGCAACG [C5G C31A A37C G48A G58C G68C] | ≤ 0.5
